Measurements taken from article PMC3886125 (Molecular nutrition & food research, 2012).
Marks after values point to notes of the source that are not given here.

How the values were obtained:
Xanthones in serum = assay type: in vivo, Balb/c nu/nu mice; details: for Identified in serum by HPLC-MS: mice fed diet with α-MG, not detected by HPLC-DAD
[1] = Xanthones in tumor tissue; assay type: in vivo, Balb/c nu/nu mice; details: for Share of total xanthones in tumors: tentatively identified; for Tumor at 2 weeks, Free / Tumor at 2 weeks, Conjugates / Tumor at 4 weeks, Free / Tumor at 4 weeks, Conjugates: tumor tissue, diet 901 mg/kg xanthones; for Tumor at 2 weeks, Free / Tumor at 2 weeks, Conjugates: 2 weeks after injection of HT-29 cells; for Tumor at 2 weeks, Conjugates / Tumor at 4 weeks, Conjugates: nd = not detected; for Tumor at 4 weeks, Free / Tumor at 4 weeks, Conjugates: 4 weeks after injection of HT-29 cells
Xanthones in liver = assay type: in vivo, Balb/c nu/nu mice; details: control- and tumor-bearing mice; tentatively identified
HT-29 cells = assay: HT-29 colon cell xenograft growth in mice fed diet with α-MG; assay type: in vivo, Balb/c nu/nu mice; details: diet 900 mg α-MG/kg
BcL-2 [2] = assay: BcL-2 in tumor tissue homogenates by ELISA; assay type: in vivo, Balb/c nu/nu mice; details: mice fed diet with α-MG; 4 weeks after injection of cells; control diet 17.2 ±0.8
β-catenin [3] = assay: β-catenin in tumor tissue homogenates by ELISA; assay type: in vivo, Balb/c nu/nu mice; details: mice fed diet with α-MG; 4 weeks after injection of cells; control diet 19.1 ± 1.9
[4] = Food intake and body weight of mice fed diet with α-MG; assay type: in vivo, Balb/c nu/nu mice; details: 845 mg/kg α-MG (901 mg total xanthones/kg) in the diet
How it was run: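 Female athymic Balb/c nu/nu mice arrived at 4 weeks of age and were acclimated 4 days on AIN-93G diet. They were randomized (n = 24/group) to γ-irradiated AIN-93G without or with a nominal 900 mg/kg test compound, given ad libitum; actual diet content was determined by extraction. Food intake, appearance/behaviour and body weight were checked after 3 and 7 days. Groups were compared by one-way ANOVA with Dunnett's post-test.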

BcL-2 [5] = assay: BcL-2 content in HT-29 cells by ELISA; assay type: cell-based, human; details: 24 h
How it was run: (§1)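 HT-29 cells were seeded at 2 × 10⁵ cells/well in 6-well dishes. At 70% confluence, monolayers got basal McCoy's medium without or with test compound (6 and 12 µmol/L) for 24 h at 37°C. Cells were washed twice with ice-cold PBS and pelleted (800 × g, 4°C, 10 min), then lysed in ice-cold lysis buffer. Protein was measured with a commercial ELISA kit. Data are means ± SD versus control, compared by Welch's unpaired t-test.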

β-catenin [6] = assay: β-catenin content in HT-29 cells by ELISA; assay type: cell-based, human; details: 24 h
How it was run: as §1

[7] = human subjects after mangosteen juice blend containing 94 mg/mL α-MG; cited from earlier work
[8] = rats, gastric administration of 20 mg/kg in water containing 2% ethanol plus 2% Tween-80; cited from earlier work
[9] = 2 weeks after injection of HT-29 cells
[10] = 4 weeks after injection of HT-29 cells
[11] = 6 µmol/L, preconfluent HT-29 cells

## COc1cc2oc3cc(O)c(OC)c(CC=C(C)C)c3c(=O)c2c(O)c1CC=C(C)C [β-MG, β-mangostin]
Xanthones in serum
  Identified in serum by HPLC-MS: Low concentrations
[1]; 2 weeks after injection
  Share of total xanthones in tumors: 41%
[1]; 4 weeks
  Phase II conjugates as share of tumor β-MG: 40%
[1]; 4 weeks after injection
  Share of total xanthones in tumors: 45%
[1]
  Tumor at 2 weeks, Free: 1.54 ± 0.16 ^b) µg/g
  Tumor at 2 weeks, Conjugates: not detected
  Tumor at 4 weeks, Free: 2.68 ± 0.17 ^a) µg/g
  Tumor at 4 weeks, Conjugates: 1.83 ± 0.17 ^b) µg/g
Xanthones in liver
  Share of the total xanthones in the liver: approx. 85%

## COc1c(O)cc2oc3cc(O)c(CC=C(C)C)c(O)c3c(=O)c2c1CC=C(C)C [α-MG, α-mangostin]
HT-29 cells; [9]
  Tumor mass less than control diet: 27%
  Tumor volume less than in mice fed the diet without α-MG: 41%
HT-29 cells; [10]
  Tumor mass less than control diet: 41%
  Tumor volume less than in mice fed the diet without α-MG: 36%
BcL-2 [2]
  BcL-2 concentration in tumors: 3.9 ± 0.5 pg/mg protein
β-catenin [3]
  β-catenin concentration in tumors: 11.2 ± 0.7 pg/mg protein
[4]
  Body weight: not significantly altered
  Food intake: not significantly altered
Xanthones in serum; mice with tumors for 2 weeks
  Concentration of conjugated α-MG in serum: 1000 ± 100 ng/mL
Xanthones in serum; nontumor-bearing and tumor-bearing mice fed diet with α-MG for 5 weeks
  α-MG in serum, without enzyme treatment (free): 15 ± 1 ng/mL
Xanthones in serum; nontumor-bearing mice, 4 weeks, glucuronidase/sulfatase treated
  Concentration of total α-MG in serum: 1900 ± 300 ng/mL
[1]; 2 weeks postinjection
  Share of tumor α-MG that is conjugated: 60%
[1]; 4 weeks postinjection
  Free and conjugated α-MG concentration in tumor tissue: 3.6 ± 0.1
  Share of tumor α-MG that is conjugated: 52%
[1]
  Tumor at 2 weeks, Free: 0.51 ± 0.02 ^b) µg/g
  Tumor at 2 weeks, Conjugates: 0.76 ± 0.03 ^c) µg/g
  Tumor at 4 weeks, Free: 1.71 ± 0.06 ^a) µg/g
  Tumor at 4 weeks, Conjugates: 1.87 ± 0.06 ^a) µg/g
BcL-2 [5]; [11]
  Decrease of BcL-2 vs vehicle only: 27 ± 3%
BcL-2 [5]; 12 µmol/L, HT-29 cells
  Cellular content of BcL-2 less than control cultures: 44 ± 4%
β-catenin [6]; [11]
  Decrease of β-catenin vs vehicle only: 24 ± 2%
β-catenin [6]; 12 µmol/L, HT-29 cells
  Cellular content of β-catenin less than control cultures: 39 ± 3%
[7]
  Cmax of free α-MG in plasma: 3.1 µM
[8]
  Absorption: extremely low

## COc1c(O)cc2oc3cc4c(c(O)c3c(=O)c2c1CC=C(C)C)C=CC(C)(C)O4 [9-Hydroxycalabaxanthone]
Xanthones in serum
  Identified in serum by HPLC-MS: Low concentrations
[1]
  Tumor at 2 weeks, Free: 0.22 ± 0.09 ^a) µg/g
  Tumor at 4 weeks, Free: 0.32 ± 0.11 ^a) µg/g
